Assay [1] has as its system Cryptococcus neoformans. Briefly: Antifungal activity against Cryptococcus neoformans (Sanfelice) Vuillemin ATCC 90112 assessed as diameter of inhibition zone at 100 ug/disk after 48 to 72 hrs by paper disk assay. It is filed as functional. The procedure, abridged: (§1)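 Compound was absorbed onto 8 mm paper disks and the disks were placed on assay plates seeded with the test fungus. Plates contained Sabouraud's glucose broth agar and were incubated at 25 °C. After 48–72 h, the diameter of the inhibition zone was recorded in mm.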

Assay [2] deals with Cryptococcus neoformans. As to the kind of experiment: Antifungal activity against Cryptococcus neoformans (Sanfelice) Vuillemin ATCC 90112 assessed as diameter of inhibition zone at 20 ug/disk after 48 to 72 hrs by paper disk assay. It is filed as functional. The procedure, abridged:
as §1

In assay [3] the test system is Cryptococcus neoformans. Briefly: Antifungal activity against Cryptococcus neoformans (Sanfelice) Vuillemin ATCC 90112 assessed as diameter of inhibition zone at 5 ug/disk after 48 to 72 hrs by paper disk assay. It is filed as functional. The procedure, abridged:
as §1

In assay [4] the test system is Cryptococcus neoformans. Briefly: Antifungal activity against Cryptococcus neoformans (Sanfelice) Vuillemin ATCC 90112 assessed as diameter of inhibition zone at 1 ug/disk after 48 to 72 hrs by paper disk assay. It is filed as functional. Summed up: as §1
For assay [5], the system named is Aspergillus fumigatus. As to the kind of experiment: Antifungal activity against Aspergillus fumigatus Fresenius 167 assessed as diameter of inhibition zone at 100 ug/disk after 48 to 72 hrs by paper disk assay. It is filed as functional. As to conditions: for zone of inhibition at 100 µg/disc: Aspergillus fumigatus, read-out: IZ. Summed up:
as §1

Assay [6] concerns Aspergillus fumigatus. Briefly: Antifungal activity against Aspergillus fumigatus Fresenius 167 assessed as diameter of inhibition zone at 20 ug/disk after 48 to 72 hrs by paper disk assay. It is filed as functional. To be noted: for zone of inhibition at 20 µg/disc: Aspergillus fumigatus, read-out: IZ. Summed up: as §1
The test system of assay [7] is Aspergillus fumigatus. Briefly: Antifungal activity against Aspergillus fumigatus Fresenius 167 assessed as diameter of inhibition zone at 5 ug/disk after 48 to 72 hrs by paper disk assay. It is filed as functional. To be noted: for zone of inhibition at 5 µg/disc: Aspergillus fumigatus, read-out: IZ. Summed up: as §1
Assay [8] deals with Aspergillus fumigatus. Briefly: Antifungal activity against Aspergillus fumigatus Fresenius 167 assessed as diameter of inhibition zone at 1 ug/disk after 48 to 72 hrs by paper disk assay. It is filed as functional. To be noted: for zone of inhibition at 1 µg/disc: read-out: IZ. The procedure, abridged:
as §1

The test system of assay [9] is Aspergillus niger. Briefly: Antifungal activity against Aspergillus niger Van Tieghem H7160B assessed as diameter of inhibition zone at 100 ug/disk after 48 to 72 hrs by paper disk assay. It is filed as functional. As to conditions: for zone of inhibition at 100 µg/disc: Aspergillus niger, Van Tieghem, read-out: IZ. The procedure, abridged: as §1
Assay [10] relates to Aspergillus niger. Briefly: Antifungal activity against Aspergillus niger Van Tieghem H7160B assessed as diameter of inhibition zone at 20 ug/disk after 48 to 72 hrs by paper disk assay. To be noted: for zone of inhibition at 20 µg/disc: Aspergillus niger, Van Tieghem, read-out: IZ. It is filed as functional. The procedure, abridged:
as §1

Assay [11] relates to Aspergillus niger. Briefly: Antifungal activity against Aspergillus niger Van Tieghem H7160B assessed as diameter of inhibition zone at 5 ug/disk after 48 to 72 hrs by paper disk assay. It is filed as functional. As to conditions: for zone of inhibition at 5 µg/disc: Aspergillus niger, Van Tieghem, read-out: IZ. Summed up: as §1
Assay [12] deals with Aspergillus niger. As to the kind of experiment: Antifungal activity against Aspergillus niger Van Tieghem H7160B assessed as diameter of inhibition zone at 1 ug/disk after 48 to 72 hrs by paper disk assay. It is filed as functional. The procedure, abridged: as §1
For assay [13], the system named is Candida albicans. As to the kind of experiment: Antifungal activity against Candida albicans 7N assessed as diameter of inhibition zone at 100 ug/disk after 48 to 72 hrs by paper disk assay. As to conditions: for zone of inhibition at 100 µg/disc: Candida albicans, read-out: IZ. It is filed as functional. The procedure, abridged: as §1
Assay [14] concerns Candida albicans. As to the kind of experiment: Antifungal activity against Candida albicans 7N assessed as diameter of inhibition zone at 20 ug/disk after 48 to 72 hrs by paper disk assay. It is filed as functional. To be noted: for zone of inhibition at 20 µg/disc: Candida albicans, read-out: IZ. Summed up:
as §1

The test system of assay [15] is Candida albicans. Briefly: Antifungal activity against Candida albicans 7N assessed as diameter of inhibition zone at 5 ug/disk after 48 to 72 hrs by paper disk assay. It is filed as functional. To be noted: for zone of inhibition at 5 µg/disc: Candida albicans, read-out: IZ. The procedure, abridged: as §1
For assay [16], the system named is Candida albicans. Briefly: Antifungal activity against Candida albicans 7N assessed as diameter of inhibition zone at 1 ug/disk after 48 to 72 hrs by paper disk assay. It is filed as functional. As to conditions: for zone of inhibition at 1 µg/disc: Candida albicans, read-out: IZ. The procedure, abridged: as §1
Assay [17] relates to Cryptococcus neoformans. Briefly: Antifungal activity against Cryptococcus neoformans (Sanfelice) Vuillemin ATCC 90112 assessed as diameter of inhibition zone upto 100 ug/disk after 48 to 72 hrs by paper disk assay. It is filed as functional, organism-based. The procedure, abridged:
as §1

For assay [18], the system named is Aspergillus fumigatus. As to the kind of experiment: Antifungal activity against Aspergillus fumigatus Fresenius 167 assessed as diameter of inhibition zone upto 100 ug/disk after 48 to 72 hrs by paper disk assay. It is filed as functional, organism-based. Summed up:
as §1

Assay [19] concerns Aspergillus niger. As to the kind of experiment: Antifungal activity against Aspergillus niger Van Tieghem H7160B assessed as diameter of inhibition zone upto 100 ug/disk after 48 to 72 hrs by paper disk assay. It is filed as functional, organism-based. The procedure, abridged: as §1
Assay [20] relates to Candida albicans. As to the kind of experiment: Antifungal activity against Candida albicans 7N assessed as diameter of inhibition zone upto 100 ug/disk after 48 to 72 hrs by paper disk assay. It is filed as functional, organism-based. The procedure, abridged:
as §1

The source made the active and inactive calls. The rule behind the calls is not given here.

Consider `CCC(C)/C=C(\C)[C@H]1C(C)=C[C@@]2(C)C[C@@H](C)CC[C@@H]2[C@H]1C(=O)C1=CC(O)(Cc2ccc(O)cc2)NC1=O` (stereo in doubt; 5), for which the result in the assay with Cryptococcus neoformans [1], with Cryptococcus neoformans [2], in the assay with Cryptococcus neoformans [3] and with Cryptococcus neoformans [4] was inactive.

In the case of `CCOC1C(C(=O)[C@H]2[C@@H](/C(C)=C/C(C)CC)C(C)=C[C@@]3(C)C[C@@H](C)CC[C@H]23)C(=O)NC1(O)Cc1ccc(O)cc1` (some centres undefined) [TALAROCONVOLUTIN C], the zone of inhibition at 100 µg/disc with Aspergillus fumigatus [5], in the assay on Aspergillus niger [9] and in the assay with Candida albicans [13] was 11 mm throughout. The zone of inhibition at 20 µg/disc in the assay on Aspergillus fumigatus [6] amounted to 11 mm; in the assay with Aspergillus niger [10], 10 mm; in the assay with Candida albicans [14] it was 10 mm. Moreover, the result with Aspergillus fumigatus [7], in the assay on Aspergillus fumigatus [8], in the assay on Aspergillus niger [11], in the assay on Candida albicans [15], in the assay on Candida albicans [16] and with Cryptococcus neoformans [1] was inactive. Besides, the result in the assay with Cryptococcus neoformans [2], with Cryptococcus neoformans [3], with Cryptococcus neoformans [4] and in the assay with Cryptococcus neoformans [17] was inactive. In the assay with Aspergillus niger [12], the “inhibition zone (IZ)” value was “inactive”.

Turning to `CCC(C)/C=C(\C)[C@H]1C(C)=C[C@@]2(C)C[C@@H](C)CC[C@@H]2[C@H]1C(=O)C1=CC(O)(Cc2ccc(O)cc2)NC1=O` (stereo in doubt; 5) [TALAROCONVOLUTIN B], the “inhibition zone (IZ)” value in the assay on Aspergillus fumigatus [5] worked out at 17 mm; with Aspergillus fumigatus [6] it was 15 mm; with Aspergillus fumigatus [7], 14 mm; with Aspergillus niger [9], 16 mm; in the assay on Aspergillus niger [10], 15 mm; in the assay on Aspergillus niger [11] it was 13 mm. Also, the “inhibition zone (IZ)” value with Candida albicans [13] worked out at 20 mm; in the assay on Candida albicans [14] it was 18 mm; with Candida albicans [15] it was 17 mm; in the assay on Candida albicans [16], 15 mm. In the assay with Aspergillus fumigatus [8], the zone of inhibition at 1 µg/disc stood at 11 mm. The Activity in the assay with Aspergillus niger [12] was 11 mm.

For `CCC(C)/C=C(\C)[C@H]1C(C)=C[C@@]2(C)C[C@@H](C)CC[C@@H]2[C@H]1C(=O)C1=CC(O)(Cc2ccc(O)cc2)NC1=O` (stereo in doubt; 2) [TALAROCONVOLUTIN B], the zone of inhibition at 100 µg/disc worked out at 12 mm in the assay with Aspergillus fumigatus [5], 11 mm with Aspergillus niger [9] and 15 mm in the assay on Candida albicans [13]. For the same molecule, the zone of inhibition at 20 µg/disc in the assay on Aspergillus fumigatus [6] was found to be 11 mm; with Aspergillus niger [10], 10 mm; in the assay with Candida albicans [14], 14 mm. Also, the zone of inhibition at 5 µg/disc worked out at 10 mm with Aspergillus fumigatus [7], 9 mm in the assay on Aspergillus niger [11] and 13 mm in the assay with Candida albicans [15]. The zone of inhibition at 1 µg/disc with Candida albicans [16] is 11 mm.

Take `CCC(C)/C=C(\C)[C@H]1C(C)=C[C@@]2(C)C[C@@H](C)CC[C@@H]2[C@H]1C(=O)C1=C/C(=C/c2ccc(O)cc2)NC1=O` (some centres undefined): the outcome with Aspergillus fumigatus [18], with Aspergillus niger [19], in the assay with Candida albicans [20] and with Cryptococcus neoformans [17] was inactive.

`CCC(C)/C=C(\C)[C@H]1C(C)=C[C@@]2(C)C[C@@H](C)CC[C@@H]2[C@H]1C(=O)C1=CC(O)(Cc2ccc(O)cc2)NC1=O` (stereo in doubt; 2): the result with Aspergillus fumigatus [8], with Aspergillus niger [12], with Cryptococcus neoformans [1], in the assay with Cryptococcus neoformans [2], in the assay with Cryptococcus neoformans [3] and in the assay with Cryptococcus neoformans [4] was inactive. In the assay with Cryptococcus neoformans [17], the outcome was inactive.

As for `C[C@@H]1[C@H](O)[C@@H](C)/C=C/C=C/C=C/C=C/C=C/C=C/C=C/[C@H](O[C@@H]2O[C@H](C)[C@@H](O)[C@H](N)[C@@H]2O)C[C@@H]2O[C@](O)(C[C@@H](O)C[C@@H](O)[C@H](O)CC[C@@H](O)C[C@@H](O)CC(=O)O[C@H]1C)C[C@H](O)[C@H]2C(=O)O` [AMPHOTERICIN B], the zone of inhibition at 100 µg/disc in the assay with Aspergillus fumigatus [5] came out at 17 mm; in the assay on Aspergillus niger [9], 25 mm; with Candida albicans [13], 20 mm; in the assay on Cryptococcus neoformans [1] (read-out: IZ) it was 19 mm. In addition, the zone of inhibition at 20 µg/disc in the assay with Aspergillus fumigatus [6] was found to be 14 mm; in the assay with Aspergillus niger [10], 24 mm; in the assay with Candida albicans [14], 20 mm; with Cryptococcus neoformans [2] (read-out: IZ), 16 mm. For the same molecule, the zone of inhibition at 5 µg/disc with Aspergillus fumigatus [7] was found to be 12 mm; with Aspergillus niger [11], 20 mm; in the assay with Candida albicans [15], 18 mm; with Cryptococcus neoformans [3] (read-out: IZ), 13 mm. Further, the zone of inhibition at 1 µg/disc was 10 mm in the assay with Aspergillus fumigatus [8]; 16 mm in the assay on Aspergillus niger [12] (Aspergillus niger, Van Tieghem, read-out: IZ); 15 mm with Candida albicans [16]; 11 mm with Cryptococcus neoformans [4] (read-out: IZ).

For `CCC(C)/C=C(\C)[C@H]1C(C)=C[C@@]2(C)C[C@@H](C)CC[C@@H]2[C@H]1C(=O)C1C(=O)NC2(Cc3ccc(O)cc3)OC(C)(C)OC12` (some centres undefined), the outcome in the assay on Aspergillus fumigatus [18], with Aspergillus niger [19], in the assay on Candida albicans [20] and in the assay on Cryptococcus neoformans [17] was inactive.

The values above are taken from ChEMBL document CHEMBL1142625, “Antifungal substances against pathogenic fungi, talaroconvolutins, from talaromyces convolutus” (J Nat Prod, 2000).
